One assay has as its system Caco-2. As to the kind of experiment: Cytotoxicity against human Caco2 cells after 72 hrs by MTS assay. Format: functional, cell-based. Conditions: Caco-2, 72 h. The gist of the method: (§1)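 Colon cells (Caco-2 adenocarcinoma, nontumorigenic CCD-18Co) in EMEM with 10% FBS, 1% nonessential amino acids, 1% L-glutamine and antibiotics, passages 26–35, 37 °C, 5% CO2. Samples were dissolved in DMSO by sonication and diluted in medium, with final DMSO ≤0.5%. Six-point 4-fold dilution series ran for 72 h. MTS/PMS was read at OD490 after 3 h. IC50 reported as mean ± SD of three experiments.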
On the technique in general: Tetrazolium assays rely on reduction of a dye to a coloured formazan, in cell work by metabolically active cells.

The next assay relates to HCT-116. As to the kind of experiment: Cytotoxicity against human HCT116 cells after 72 hrs by MTS assay. Format: functional, cell-based. Conditions: HCT-116, 72 h. Summed up:
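HCT-116 carcinoma cells in McCoy's 5A with 10% FBS, 1% nonessential amino acids, 2% HEPES and antibiotics, passages 26–35, 37 °C, 5% CO2. Samples were DMSO-solubilized by sonication and diluted in medium, final DMSO ≤0.5%. Cells were exposed for 72 h to six-point 4-fold dilutions. MTS plus phenazine methosulfate ran 3 h, with absorbance at 490 nm versus control wells. IC50 given as mean ± SD, three experiments.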

The nature of assay [1]: Cytotoxicity against human CCD-18Co cells after 72 hrs by MTS assay. Format: cell-based. The gist of the method:
as §1

Each structure is given as a SMILES string. ≈ marks a conversion by molar mass, not a printed value.

For `COc1cc(CO)ccc1O[C@@H]1O[C@H](CO)[C@@H](O)[C@H](O)[C@H]1O` [VANILLOLOSIDE], the IC50 (with Caco-2; in the assay on HCT-116; in assay [1]) was under 5 µg/mL throughout.
Consider `COC(=O)c1cc(O[C@@H]2O[C@H](CO)[C@@H](O)[C@H](O)[C@H]2O[C@@H]2OC[C@](O)(CO)[C@H]2O)ccc1O` [SACCHARUMOSIDE D], for which the IC50 (with Caco-2; in the assay on HCT-116; in assay [1]) was under 5 µg/mL in each case.
Turning to `COc1cc([C@H]2OC[C@H]3[C@@H]2CO[C@@H]3c2cc(OC)c(O[C@@H]3O[C@H](CO)[C@@H](O)[C@H](O)[C@H]3O)c(OC)c2)cc(OC)c1O`, the IC50 (with Caco-2; with HCT-116; in assay [1]) was under 5 µg/mL in each case.
Regarding `COc1cc(CO)ccc1O[C@@H]1O[C@H](CO[C@@H]2OC[C@](O)(CO)[C@H]2O)[C@@H](O)[C@H](O)[C@H]1O`, the IC50 (in the assay with Caco-2; in the assay on HCT-116; in assay [1]) was under 5 µg/mL each time.
As to `COc1cc(C(=O)OC[C@H]2O[C@@H](Oc3ccc([C@@H]4Oc5c(OC)cc(CCCO)cc5[C@H]4CO)cc3OC)[C@H](O)[C@@H](O)[C@@H]2O)ccc1O` [SACCHARUMOSIDE A], the IC50 (in the assay on Caco-2; with HCT-116; in assay [1]) was under 5 µg/mL throughout.
On to `COc1cc(CO)cc(OC)c1O[C@@H]1O[C@H](CO)[C@@H](O)[C@H](O)[C@H]1O`, for which the IC50 (in the assay with Caco-2; with HCT-116; in assay [1]) was under 5 µg/mL each time.
With `COc1cc([C@@H]2Oc3c(OC)cc(CCCO)cc3[C@H]2CO)ccc1O[C@@H]1O[C@@H](C)[C@H](O)[C@@H](O)[C@H]1O`, the IC50 (with Caco-2; with HCT-116; in assay [1]) was under 5 µg/mL each time.
Take `COc1cc(O[C@@H]2O[C@H](CO[C@@H]3OC[C@](O)(CO)[C@H]3O)[C@@H](O)[C@H](O)[C@H]2O)cc(OC)c1OC`: the IC50 (in the assay on Caco-2; in the assay with HCT-116; in assay [1]) was under 5 µg/mL in each case.
On to `COc1cc2ccc(=O)oc2cc1O[C@@H]1O[C@H](CO)[C@@H](O)[C@H](O)[C@H]1O` [SCOPOLIN], for which the IC50 (in the assay on Caco-2; with HCT-116; in assay [1]) was under 5 µg/mL throughout.
In the case of `COc1cc([C@@H]2c3cc4c(cc3[C@@H](O[C@@H]3O[C@@H]5CO[C@@H](C)O[C@H]5[C@H](O)[C@H]3O)[C@H]3COC(=O)[C@H]23)OCO4)cc(OC)c1O` [ETOPOSIDE], the IC50 (usually the point on the concentration scale where inhibition reaches its midpoint) came out at 9.4 µg/mL (≈ 16 µM) in the assay with Caco-2, 9.9 µg/mL (≈ 16.8 µM) in the assay on HCT-116 and 43.6 µg/mL (≈ 74.1 µM) in assay [1].
For `COc1cc(C(=O)OC[C@H]2O[C@@H](Oc3ccc(CO)cc3OC)[C@H](O)[C@@H](O)[C@@H]2O)ccc1O` [SACCHARUMOSIDE B], in that order: under 5 µg/mL, under 5 µg/mL and under 5 µg/mL.
In the same order, the values of `COc1cc(O[C@@H]2O[C@H](CO)[C@@H](O)[C@H](O)[C@H]2O)cc(OC)c1OC` are under 5 µg/mL, under 5 µg/mL and under 5 µg/mL.
With `COC(=O)c1cc(O[C@@H]2O[C@H](CO[C@@H]3OC[C@](O)(CO)[C@H]3O)[C@@H](O)[C@H](O)[C@H]2O)ccc1O` [SACCHARUMOSIDE C], the IC50 (in the assay with Caco-2; in the assay on HCT-116; in assay [1]) was under 5 µg/mL each time.

The values are drawn from ChEMBL document CHEMBL1921775, “Phenolic glycosides from sugar maple (Acer saccharum) bark” (J Nat Prod, 2011).
